Values after ≈ are worked out from the molar mass of the structure shown. Values joined by “and” are separate entries in the source; they are usually repeats but may differ in a detail not shown here. Identical values can stand only once.
Legend:
[1] = Inhibitory activity against colon KM2OL2 cell line; assay type: functional; settings: Homo sapiens
[2] = Inhibitory activity against CNS SF-295 cell line; assay type: functional; settings: Homo sapiens
[3] = tested on: P388; assay: Inhibitory activity against leukemia P388 cell line; assay type: functional; settings: Mus musculus, read-out: ED50 (the source's name)
[4] = tested on: Tubulin; assay: Inhibitory activity against tubulin (1.0 mg/mL) assembly was determined; settings: Homo sapiens
[5] = Inhibitory activity against prostate DU145 cell line; assay type: functional; settings: Homo sapiens, DU-145
[6] = tested on: MCF7; assay: Mitotic index in MCF-7 breast cancer cells was determined; assay type: functional, Homo sapiens
[7] = biological target: Tubulin alpha chain (Sus scrofa) (UniProt P02550); assay: Percent inhibitory activity (100 uM) against colchicine binding to tubulin […]; settings: Homo sapiens
How it was run: (§1)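 Cell-free colchicine-binding test: reaction mixtures held 1.0 µM tubulin, 5.0 µM [³H]colchicine and inhibitor at the stated level; percent inhibition of radiolabel binding recorded.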

[8] = Inhibitory activity against pancreatic BXPC-3 cell line; assay type: functional; settings: Homo sapiens
[9] = tested on: MCF7; assay: Inhibitory activity against breast MCF-7 cell line; assay type: functional; settings: Homo sapiens
[10] = Inhibitory activity against lung NSC NCI-H460 cell line; assay type: functional; settings: Homo sapiens
[11] = organism: Mus musculus; assay: Inhibitory activity against murine colon 26 adenocarcinoma cell; assay type: functional
[12] = biological target: Tubulin alpha chain (Sus scrofa) (UniProt P02550); assay: Percent inhibitory activity (2 uM) against colchicine binding to tubulin […]; settings: Homo sapiens
How it was run: (§2)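 Binding of [³H]colchicine to purified tubulin, not a cell assay: reaction mixtures held 1.0 µM tubulin, 5.0 µM [³H]colchicine and test compound at 2 or 5 µM as indicated. Read-out is percent inhibition of colchicine binding.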

[13] = biological target: Tubulin alpha chain (Sus scrofa) (UniProt P02550); assay: Percent inhibitory activity (5 uM) against colchicine binding to […]; settings: Homo sapiens
[14] = biological target: Tubulin alpha chain (Sus scrofa) (UniProt P02550); assay: Percent inhibitory activity (5 uM) against colchicine binding to tubulin […]; settings: Homo sapiens; how it was run: as §2
[15] = Inhibitory activity against prostate DU145; assay type: functional; settings: Homo sapiens, DU-145, Prostate gland
[16] = tested on: MCF7; assay: Inhibitory activity against breast cancer cell line MCF-7; assay type: functional; settings: Homo sapiens
[17] = Inhibitory activity against pancreatic cell line BXPC-3; assay type: functional; settings: Homo sapiens
[18] = tested on: Tubulin; assay: Inhibitory activity against tubulin (1.0 mg/mL) assembly was determined; settings: Homo sapiens; remark: listed apart in the source
[19] = biological target: Tubulin alpha chain (Sus scrofa) (UniProt P02550); assay: Percent inhibitory activity (20 uM) against colchicine binding to tubulin […]; settings: Homo sapiens; how it was run: as §1

Tubulin alpha chain (Sus scrofa), sequence (P02550 whole entry, looked up): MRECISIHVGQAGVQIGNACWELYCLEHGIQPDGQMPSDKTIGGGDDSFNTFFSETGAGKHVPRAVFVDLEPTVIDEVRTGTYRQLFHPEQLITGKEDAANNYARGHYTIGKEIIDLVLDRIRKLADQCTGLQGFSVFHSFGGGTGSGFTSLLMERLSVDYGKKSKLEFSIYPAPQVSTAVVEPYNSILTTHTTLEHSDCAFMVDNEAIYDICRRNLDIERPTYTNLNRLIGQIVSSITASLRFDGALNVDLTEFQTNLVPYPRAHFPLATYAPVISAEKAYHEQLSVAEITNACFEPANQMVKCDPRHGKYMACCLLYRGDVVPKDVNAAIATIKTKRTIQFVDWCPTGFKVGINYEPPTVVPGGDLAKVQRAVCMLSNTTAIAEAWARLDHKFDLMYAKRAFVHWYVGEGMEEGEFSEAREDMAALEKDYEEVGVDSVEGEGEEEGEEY

SMILES: COc1ccc(/C=C\c2cc(OC)c3c(c2)OCO3)cc1NC(=O)C(N)Cc1c[nH]c2ccccc12 (stereo not given)
- GI50 [1]: 0.018 µg/mL (≈ 0.0371 µM)
- GI50 [2]: 0.042 µg/mL (≈ 0.0865 µM)
- EC50 [3]: 0.0653 µg/mL (≈ 0.134 µM)
- IC50 [4]: > 40 µM
- GI50 [5]: 0.04 µg/mL (≈ 0.0824 µM)
- Mitotic index [6]: 57
- inhibition [7]: 16%
- GI50 [8]: 0.044 µg/mL (≈ 0.0906 µM)
- GI50 [9]: 0.035 µg/mL (≈ 0.0721 µM)
- GI50 [10]: 0.053 µg/mL (≈ 0.109 µM)

SMILES: COc1ccc(/C=C/c2cc(OC)c3c(c2)OCO3)cc1[N+](=O)[O-]
- GI50 [1]: > 10 µg/mL
- GI50 [2]: 4.6 µg/mL (≈ 14 µM)
- EC50 [3]: > 10 µg/mL
- GI50 [5]: > 10 µg/mL
- GI50 [8]: > 10 µg/mL
- GI50 [9]: > 10 µg/mL
- GI50 [10]: > 10 µg/mL

SMILES: COc1ccc(/C=C/c2cc(OC)c3c(c2)OCO3)cc1P(=O)([O-])O.[Na+]
- GI50 [1]: 3.8 µg/mL
- GI50 [2]: 0.042 µg/mL
- EC50 [3]: 0.025 µg/mL
- GI50 [5]: 0.053 µg/mL
- GI50 [8]: 2.1 µg/mL
- GI50 [9]: 0.045 µg/mL
- GI50 [10]: 0.41 µg/mL

SMILES: COc1ccc(/C=C\c2cc(OC)c(OC)c(OC)c2)cc1O [COMBRETASTATIN A4]
- IC50 [4]: 2.1 µM
- IC50 [11]: 18 nM
- Mitotic index [6]: 57

SMILES: COc1ccc(/C=C\c2cc(OC)c3c(c2)OCO3)cc1N [listing 1 of 2 here]
- inhibition [12]: 84% and 87%
- inhibition [13]: 95%
- inhibition [14]: 94%

SMILES: COc1ccc(/C=C\c2cc(OC)c3c(c2)OCO3)cc1[N+](=O)[O-]
- GI50 [15]: 0.64 µg/mL (≈ 1.94 µM)
- GI50 [16]: 0.36 µg/mL (≈ 1.09 µM)
- GI50 [1]: 0.45 µg/mL (≈ 1.37 µM)
- GI50 [17]: 0.38 µg/mL (≈ 1.15 µM)
- GI50 [2]: 0.33 µg/mL (≈ 1 µM)
- EC50 [3]: 0.227 µg/mL (≈ 0.689 µM)
- IC50 [18]: 390 nM
- GI50 [10]: 0.35 µg/mL (≈ 1.06 µM)

SMILES: COc1ccc(/C=C\c2cc(OC)c3c(c2)OCO3)cc1NC(=O)C(N)CS (stereo not given)
- GI50 [1]: 0.055 µg/mL (≈ 0.137 µM)
- GI50 [2]: 0.037 µg/mL (≈ 0.0919 µM)
- EC50 [3]: 0.332 µg/mL (≈ 0.825 µM)
- IC50 [4]: > 40 µM
- GI50 [5]: 0.0046 µg/mL (≈ 0.0114 µM)
- Mitotic index [6]: 42
- inhibition [7]: 15%
- GI50 [8]: 0.2 µg/mL (≈ 0.497 µM)
- GI50 [9]: 0.05 µg/mL (≈ 0.124 µM)
- GI50 [10]: 0.032 µg/mL (≈ 0.0795 µM)

SMILES: COc1ccc(/C=C\c2cc(OC)c3c(c2)OCO3)cc1O [Combretastatin A-2]
- GI50 [1]: 0.47 µg/mL (≈ 1.57 µM)
- GI50 [2]: 0.0083 µg/mL (≈ 0.0276 µM)
- inhibition [12]: 79%
- EC50 [3]: 0.016 µg/mL (≈ 0.0533 µM)
- GI50 [5]: 0.0054 µg/mL (≈ 0.018 µM)
- GI50 [8]: 0.014 µg/mL (≈ 0.0466 µM)
- GI50 [9]: 0.0042 µg/mL (≈ 0.014 µM)
- GI50 [10]: 0.043 µg/mL (≈ 0.143 µM)
- inhibition [14]: 92%

SMILES: COc1ccc(/C=C\c2cc(OC)c(OC)c(OC)c2)cc1N
- IC50 [11]: 5.1 nM

SMILES: COc1ccc(/C=C\c2cc(OC)c3c(c2)OCO3)cc1N [listing 2 of 2 here]
- IC50 [4]: 3.1 µM
- GI50 [9]: 0.0047 µg/mL (≈ 0.0157 µM)
- GI50 [10]: 0.005 µg/mL (≈ 0.0167 µM)

SMILES: COc1ccc(/C=C\c2cc(OC)c3c(c2)OCO3)cc1NC(=O)C(N)CO (stereo not given)
- GI50 [1]: 0.019 µg/mL (≈ 0.0492 µM)
- GI50 [2]: 0.049 µg/mL (≈ 0.127 µM)
- EC50 [3]: 0.172 µg/mL (≈ 0.445 µM)
- IC50 [4]: > 40 µM
- GI50 [5]: 0.014 µg/mL (≈ 0.0362 µM)
- inhibition [19]: 22%
- Mitotic index [6]: 35
- inhibition [7]: 64%
- GI50 [8]: 0.027 µg/mL (≈ 0.0699 µM)
- GI50 [9]: 0.017 µg/mL (≈ 0.044 µM)
- GI50 [10]: 0.042 µg/mL (≈ 0.109 µM)

SMILES: COc1ccc(/C=C\c2cc(OC)c3c(c2)OCO3)cc1NC(=O)C(N)C(C)C (stereo not given)
- GI50 [1]: 0.019 µg/mL (≈ 0.0477 µM)
- GI50 [2]: 0.055 µg/mL (≈ 0.138 µM)
- EC50 [3]: 0.306 µg/mL (≈ 0.768 µM)
- IC50 [4]: > 40 µM
- GI50 [5]: 0.036 µg/mL (≈ 0.0903 µM)
- Mitotic index [6]: 48
- inhibition [7]: 14%
- GI50 [8]: 0.012 µg/mL (≈ 0.0301 µM)
- GI50 [9]: 0.037 µg/mL (≈ 0.0929 µM)
- GI50 [10]: 0.064 µg/mL (≈ 0.161 µM)

SMILES: COc1ccc(/C=C\c2cc(OC)c3c(c2)OCO3)cc1NC(=O)C(N)Cc1ccccc1 (stereo not given)
- GI50 [1]: 0.034 µg/mL (≈ 0.0761 µM)
- GI50 [2]: 1.7 µg/mL (≈ 3.81 µM)
- EC50 [3]: 0.0585 µg/mL (≈ 0.131 µM)
- IC50 [4]: > 40 µM
- GI50 [5]: 0.04 µg/mL (≈ 0.0896 µM)
- Mitotic index [6]: 52
- inhibition [7]: 16%
- GI50 [8]: 0.2 µg/mL (≈ 0.448 µM)
- GI50 [9]: 0.044 µg/mL (≈ 0.0985 µM)
- GI50 [10]: 0.044 µg/mL (≈ 0.0985 µM)

SMILES: COc1ccc(/C=C\c2cc(OC)c3c(c2)OCO3)cc1NC(=O)CN
- GI50 [1]: 0.012 µg/mL (≈ 0.0337 µM)
- GI50 [2]: 0.059 µg/mL (≈ 0.166 µM)
- EC50 [3]: 0.0199 µg/mL (≈ 0.0558 µM)
- IC50 [4]: > 40 µM
- GI50 [5]: 0.0028 µg/mL (≈ 0.00786 µM)
- inhibition [19]: 31%
- Mitotic index [6]: 52
- inhibition [7]: 66%
- GI50 [8]: 0.025 µg/mL (≈ 0.0702 µM)
- GI50 [9]: 0.014 µg/mL (≈ 0.0393 µM)
- GI50 [10]: 0.0042 µg/mL (≈ 0.0118 µM)

SMILES: COc1ccc(/C=C\c2cc(OC)c3c(c2)OCO3)cc1NC(=O)C(N)Cc1ccc(O)cc1 (stereo not given)
- GI50 [1]: 0.022 µg/mL (≈ 0.0476 µM)
- GI50 [2]: 0.0097 µg/mL (≈ 0.021 µM)
- EC50 [3]: 0.0475 µg/mL (≈ 0.103 µM)
- IC50 [4]: > 40 µM
- GI50 [5]: 0.018 µg/mL (≈ 0.0389 µM)
- Mitotic index [6]: 44
- inhibition [7]: 19%
- GI50 [8]: 0.0067 µg/mL (≈ 0.0145 µM)
- GI50 [9]: 0.035 µg/mL (≈ 0.0757 µM)
- GI50 [10]: 0.012 µg/mL (≈ 0.0259 µM)

SMILES: COc1ccc(/C=C\c2cc(OC)c3c(c2)OCO3)cc1N.Cl
- GI50 [1]: 0.035 µg/mL
- GI50 [2]: 0.0082 µg/mL
- EC50 [3]: 0.0388 µg/mL
- GI50 [5]: 0.0082 µg/mL
- GI50 [8]: 0.075 µg/mL
- GI50 [9]: 0.0042 µg/mL
- GI50 [10]: 0.0057 µg/mL

— ChEMBL document CHEMBL1145964, “Antineoplastic agents. 487. Synthesis and biological evaluation of the antineoplastic agent 3,4-methylenedioxy-5,4'-dimethoxy-3'-amino-Z-stilbene and derived amino acid amides” (J Med Chem, 2003)
